Values after ≈ are worked out from the molar mass of the structure shown. Active and inactive are the calls of the source. The rule behind the calls is not given here. Bridge positions count the residues as written; N and C are the ends. Square brackets hold non-standard residues; d marks the D form. Peptide text beside a SMILES is read from it. * marks the point of attachment. βNA = c1ccc2cc(N*)ccc2c1; Dab = NCC[C@H](N)C(=O)O
Experiments:
Klebsiella aerogenes [1] = test: Decrease in 1,2'-DiNaphtylAmine efflux in multidrug resistant Enterobacter aerogenes EA289 over-expressing AcrAB-TolC up to 128 uM after 18 hrs measured every 4 sec for 6 mins in presence of glucose by fluorescence assay
Klebsiella aerogenes [2] = test: Antibacterial activity against multidrug resistant Enterobacter aerogenes EA289 over-expressing AcrAB-TolC after 18 hrs in presence of polymyxin B nonapeptide by broth dilution method; assay type: functional; conditions: EA289, 18 h
Method in brief: (§1)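 Broth microdilution in MH broth. Inoculum 2x10⁵ cfu per well, with two-fold serial dilutions of compound from DMSO stocks (final DMSO ≤0.5%). MIC is the lowest concentration with no visible growth after 18 h at 37°C. Values are means of at least three independent experiments, in µM. Strains grown at 37°C; EA298 kept with kanamycin 50 µg.mL^-1.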

Klebsiella aerogenes [3] = test: Antibacterial activity against Enterobacter aerogenes EA298 TolC deficient after 18 hrs in presence of polymyxin B nonapeptide by broth dilution method; conditions: EA298, 18 h
Escherichia coli [4] = test: Antibacterial activity against wild type Escherichia coli AG100 after 18 hrs in presence of polymyxin B nonapeptide by broth dilution method; assay type: functional; conditions: AG100, 18 h
Escherichia coli [5] = test: Antibacterial activity against AcrAB deficient Escherichia coli AG100A after 18 hrs in presence of polymyxin B nonapeptide by broth dilution method; assay type: functional
Escherichia coli [6] = test: Antibacterial activity against AcrAB deficient Escherichia coli AG100A after 18 hrs by broth dilution method; assay type: functional
Method in brief: (§2)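 Broth microdilution MIC in MH broth with two-fold serial dilutions of compounds from DMSO solutions (final DMSO ≤ 0.5%). Inoculum was 2x10⁵ cfu per 200 µL, incubated 18 h at 37°C. MIC was the lowest concentration with no visible growth, given as the mean of at least three independent experiments, in µM. AG100A was grown with kanamycin (50 µg.mL^-1).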

Klebsiella aerogenes [7] = test: Antibacterial activity against multidrug resistant Enterobacter aerogenes EA289 over-expressing AcrAB-TolC after 18 hrs by broth dilution method; assay type: functional; conditions: EA289, 18 h
Method in brief: as §1

Klebsiella aerogenes [8] = test: Antibacterial activity against Enterobacter aerogenes EA298 TolC deficient after 18 hrs by broth dilution method; conditions: EA298, 18 h
Klebsiella aerogenes [9] = test: Induction of membrane permeability in multidrug resistant Enterobacter aerogenes EA289 over-expressing AcrAB-TolC assessed as increase in nitrocefin hydrolysis measured for 1 hr in presence of CCCP; assay type: functional
Method in brief: (§3)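 EA289 grown to exponential phase (OD600 0.5), washed in PPB (K₂HPO₄ 20 mM, MgCl₂ 1 mM, pH 7), adjusted to OD 0.375. Cells mixed with two-fold dilutions of compound (final 2–64 µM) plus CCCP 3.3 µM at 37°C. Nitrocefin added at t=0; OD490 followed for 1 h. Duplicate or triplicate.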

Escherichia coli [10] = test: Antibacterial activity against wild type Escherichia coli AG100 after 18 hrs by broth dilution method; assay type: functional; conditions: AG100, 18 h
Method in brief: as §2

Klebsiella aerogenes [11] = test: Decrease in 1,2'-DiNaphtylAmine efflux in multidrug resistant Enterobacter aerogenes EA289 over-expressing AcrAB-TolC up to 32 uM after 18 hrs measured every 4 sec for 6 mins in presence of glucose by fluorescence assay; assay type: functional
Method in brief: (§4)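 EA289 grown 24 h at 37°C, washed and resuspended in PPB at OD600 0.25. Cells loaded with 1,2'-DNA 32 µM plus CCCP 5 µM for 18 h at 37°C in the dark, washed, then mixed with compound (final 0.5–128 µM) at 37°C. Fluorescence (ex 370/em 420 nm) read every 4 s for 6 min. Glucose added at cycle 20 (~100 s) to start efflux.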

Klebsiella aerogenes [12] = test: Induction of membrane permeability in multidrug resistant Enterobacter aerogenes EA289 over-expressing AcrAB-TolC assessed as nitrocefin hydrolysis at 64 uM after 1 hr in presence of CCCP relative to control; assay type: functional; design: scale not given: the % may be the effect or the level left
Method in brief: as §3

Klebsiella aerogenes [13] = test: Decrease in 1,2'-DiNaphtylAmine efflux in multidrug resistant Enterobacter aerogenes EA289 over-expressing AcrAB-TolC at 8 to 16 uM after 18 hrs measured every 4 sec for 6 mins in presence of glucose by fluorescence assay; assay type: functional
Method in brief: as §4

Klebsiella aerogenes [14] = test: Decrease in 1,2'-DiNaphtylAmine efflux in multidrug resistant Enterobacter aerogenes EA289 over-expressing AcrAB-TolC at 32 uM after 18 hrs measured every 4 sec for 6 mins in presence of glucose by fluorescence assay; assay type: functional
Method in brief: as §4

Klebsiella aerogenes [15] = test: Induction of membrane permeability in multidrug resistant Enterobacter aerogenes EA289 over-expressing AcrAB-TolC assessed as nitrocefin hydrolysis at 3 uM up to 20 mins in presence of CCCP relative to control; assay type: functional
Method in brief: as §3

[16] = Binding affinity to Zn2+ in Muller-Hinton broth at 50 uM by ESI-MS analysis
Method in brief: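 Free ligand incubated in Mueller Hinton broth, the medium used for the antibacterial assays, then analysed by positive-ion ESI mass spectrometry for metal-bound species. […] Preformed Zn(II) and Cu(II) complexes were incubated in MH under the same conditions to check their stability.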

Klebsiella aerogenes [17] = test: Induction of membrane permeability in multidrug resistant Enterobacter aerogenes EA289 over-expressing AcrAB-TolC assessed as nitrocefin hydrolysis at 32 uM after 50 mins in presence of CCCP relative to control; assay type: functional; design: scale not given: the % may be the effect or the level left
Method in brief: as §3

Klebsiella aerogenes [18] = test: Induction of membrane permeability in multidrug resistant Enterobacter aerogenes EA289 over-expressing AcrAB-TolC assessed as nitrocefin hydrolysis at 0.75 to 48 uM after 1 hr in presence of CCCP; assay type: functional

| Compound | MIC (Klebsiella aerogenes [2]) | MIC (Klebsiella aerogenes [3]) | MIC (Escherichia coli [4]) | MIC (Escherichia coli [5]) | MIC (Escherichia coli [6]) | MIC (Klebsiella aerogenes [7]) | MIC (Klebsiella aerogenes [8]) | Activity (Klebsiella aerogenes [9]) | MIC (Escherichia coli [10]) | further results |
| --- | --- | --- | --- | --- | --- | --- | --- | --- | --- | --- |
| N=C(N)NCCC[C@H](NC(=O)[C@@H](N)Cc1ccccc1)C(=O)Nc1ccc2ccccc2c1 (H-Phe-Arg-βNA) |  |  |  |  |  |  |  |  |  | Activity (Klebsiella aerogenes [1]): inactive |
| NCCCCCCO[C@@H]1[C@@H](OCc2ccc3ccccc3c2)[C@H](N)C[C@H](N)[C@H]1O[C@H]1O[C@H](CN)[C@@H](OCc2ccc3ccccc3c2)[C@H](OCc2ccc3ccccc3c2)[C@H]1N | 16 to 32 µM | 4 to 8 µM | 8 µM | 4 µM | 8 µM (≈ 6.74 µg/mL) | 16 µM (≈ 13.5 µg/mL) | 4 µM (≈ 3.37 µg/mL) | Dose-dependent effect | 8 µM (≈ 6.74 µg/mL) |  |
| N#CC(C#N)=NNc1cccc(Cl)c1 |  |  |  |  |  |  |  |  |  | Activity (Klebsiella aerogenes [11]): Active |
| [N-]=[N+]=NCCCCCCO[C@@H]1[C@@H](OCc2ccc3ccccc3c2)[C@H](N)C[C@H](N)[C@H]1O[C@H]1O[C@H](CN)[C@@H](OCc2ccc3ccccc3c2)[C@H](OCc2ccc3ccccc3c2)[C@H]1N | 8 to 32 µM | 32 µM | 32 µM | 16 µM | 32 µM (≈ 27.8 µg/mL) | 16 µM (≈ 13.9 µg/mL) | 16 µM (≈ 13.9 µg/mL) |  | 32 µM (≈ 27.8 µg/mL) |  |
| O=C(N[C@H](CO)[C@H](O)c1ccc([N+](=O)[O-])cc1)C(Cl)Cl [CHLORAMPHENICOL] |  |  |  |  | 1 µM (≈ 0.323 µg/mL) | > 128 µM | 32 µM (≈ 10.3 µg/mL) |  | 8 µM (≈ 2.59 µg/mL) |  |
| NC[C@H]1O[C@H](O[C@H]2[C@H](OCCCCCCNC(=O)CCCCN(Cc3ccccn3)Cc3ccccn3)[C@@H](OCc3ccc4ccccc4c3)[C@H](N)C[C@@H]2N)[C@H](N)[C@@H](OCc2ccc3ccccc3c2)[C@@H]1OCc1ccc2ccccc2c1 | 8 µM | 4 to 8 µM | 4 µM | 2 to 4 µM | 8 to 16 µM (≈ 8.99 to 18 µg/mL) | 16 µM (≈ 18 µg/mL) | 8 µM (≈ 8.99 µg/mL) | Dose-dependent effect | 8 to 16 µM (≈ 8.99 to 18 µg/mL) | Activity (Klebsiella aerogenes [12]): 60%; Activity (Klebsiella aerogenes [13]): Active |
| NC[C@H]1O[C@H](O[C@H]2[C@H](OCCCCCCNC(=O)CCCC(=O)Nc3cccc(CN(Cc4ccccc4)Cc4ccccc4)c3)[C@@H](OCc3ccc4ccccc4c3)[C@H](N)C[C@@H]2N)[C@H](N)[C@@H](OCc2ccc3ccccc3c2)[C@@H]1OCc1ccc2ccccc2c1 | 128 µM | 32 to 64 µM | 32 to 64 µM | 32 µM | 32 to 128 µM (≈ 39.7 to 159 µg/mL) | 128 µM (≈ 159 µg/mL) | 64 to 128 µM (≈ 79.4 to 159 µg/mL) | Dose-dependent effect | 128 µM (≈ 159 µg/mL) | Activity (Klebsiella aerogenes [12]): 20%; Activity (Klebsiella aerogenes [14]): Active |
| CN1CCN(c2c(F)cc3c(=O)c(C(=O)O)cn(CCF)c3c2F)CC1 [FLEROXACIN] |  |  |  |  | 0.125 µM (≈ 0.0462 µg/mL) | > 128 µM | 16 µM (≈ 5.91 µg/mL) |  | 0.5 µM (≈ 0.185 µg/mL) |  |
| O=C(O)c1cn(C2CC2)c2cc(N3CCNCC3)c(F)cc2c1=O [CIPROFLOXACIN] |  |  |  |  | 0.03 µM (≈ 0.00994 µg/mL) | 64 µM (≈ 21.2 µg/mL) | 8 µM (≈ 2.65 µg/mL) |  | 0.125 µM (≈ 0.0414 µg/mL) |  |
| CC(C)(O/N=C(\C(=O)N[C@@H]1C(=O)N2C(C(=O)[O-])=C(C[n+]3ccccc3)CS[C@H]12)c1csc(N)n1)C(=O)O [CEFTAZIDIME] |  |  |  |  | 0.25 µM (≈ 0.137 µg/mL) | > 128 µM | > 128 µM |  | 0.5 µM (≈ 0.273 µg/mL) |  |
| POLYMYXIN B |  |  |  |  |  |  |  |  |  | Activity (Klebsiella aerogenes [15]): Active |
| NC[C@H]1O[C@H](O[C@H]2[C@H](OCCCCCCNC(=O)CCCC(=O)N3CCCNCCNCCCNCC3)[C@@H](OCc3ccc4ccccc4c3)[C@H](N)C[C@@H]2N)[C@H](N)[C@@H](OCc2ccc3ccccc3c2)[C@@H]1OCc1ccc2ccccc2c1 | 8 µM | 2 µM | 2 µM | 1 to 2 µM | 2 µM (≈ 2.28 µg/mL) | 4 to 16 µM (≈ 4.55 to 18.2 µg/mL) | 2 to 4 µM (≈ 2.28 to 4.55 µg/mL) | Dose-dependent effect | 4 µM (≈ 4.55 µg/mL) | Activity (Klebsiella aerogenes [13]): Active |
| NC[C@H]1O[C@H](O[C@H]2[C@H](OCCCCCCNC(=O)CCCC(=O)Nc3cccc(CN(Cc4ccccn4)Cc4ccccn4)n3)[C@@H](OCc3ccc4ccccc4c3)[C@H](N)C[C@@H]2N)[C@H](N)[C@@H](OCc2ccc3ccccc3c2)[C@@H]1OCc1ccc2ccccc2c1 | 4 to 8 µM | 2 µM | 2 to 4 µM | 2 µM | 2 µM (≈ 2.49 µg/mL) | 4 µM (≈ 4.97 µg/mL) | 2 to 8 µM (≈ 2.49 to 9.95 µg/mL) | Dose-dependent effect | 2 to 4 µM (≈ 2.49 to 4.97 µg/mL) | Activity (Klebsiella aerogenes [13]): Active; Activity [16]: Active; Activity (Klebsiella aerogenes [17]): 90% |
| CC(C)C[C@@H]1NC(=O)[C@@H](Cc2ccccc2)NC(=O)[C@H](CCN)NC(=O)[C@@H](NC(=O)[C@H](CCN)NC(=O)[C@@H](N)[C@@H](C)O)CCNC(=O)[C@H]([C@@H](C)O)NC(=O)[C@H](CCN)NC(=O)[C@H](CCN)NC1=O (H-T[Dab][Dab][Dab][dF]L[Dab][Dab]T; lactam 3-C) |  |  |  |  |  |  |  |  |  | Activity (Klebsiella aerogenes [18]): inactive |
| NC[C@H]1O[C@H](O[C@H]2[C@H](O)[C@@H](O)[C@H](N)C[C@@H]2N)[C@H](N)[C@@H](O)[C@@H]1O [NEAMINE] | 16 µM | > 128 µM | 8 µM | 128 µM | 128 µM (≈ 41.3 µg/mL) | 32 µM (≈ 10.3 µg/mL) | > 128 µM |  | 16 to 32 µM (≈ 5.16 to 10.3 µg/mL) |  |
